From PubChem BioAssay
This is a sample that favours compounds with a hit; in the whole collection about 2.4% have one here.
PREPL inhibitor: inhibits the human prolyl oligopeptidase-like enzyme | 0.68% of 320,000 active | AID 2751 | recombinant PREPL, fluorescence polarization activity-based probe | inhibition, % at 5.96 µM; in the data active = inhibition above about 43%;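 also: 0% = enzyme with DMSO and 100% = wells lacking enzyme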
CSN inh: blocks human CSN-mediated cullin deneddylation; 0.38% of 360,000 active; Q92905; Purified CSN, SCF-Nedd8-OG deneddylation, fluorescence polarization; inhibition, % at 12.5 µM;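 active = pattern-corrected inhibition above about 35%, with an unprinted fluorescence ratio check between 0.5 and 1.5, limit read from the data, passing the limit was not always enough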;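 also: 0% = enzyme with substrate and 100% = substrate without enzyme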
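Test system: purified human Csn5 enzyme expressed in HEK293T cells. Amount: 0.24 nM enzyme. Reagent: SCFSkp2-Nedd8OG substrate at 10 nM final. Schedule: 90 min incubation of compound, enzyme and substrate at room temperature. Detection: fluorescence polarization. Read-out: % inhibition of substrate cleavage by Csn5.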
Tb MetRS inh: Trypanosoma brucei MetRS inhibition; purified T. brucei MetRS, ATP depletion, Kinase-Glo luminescence; 0.4% of 360,000 active; inhibition, % at 11.9 µM;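 active = inhibition above a per-plate cutoff of the control wells' mean inhibition plus 3 SD, cut at about 5.5% in these data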;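 also: 0% = DMSO wells median and 100% = median of wells with control inhibitor compound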
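Measured by: Kinase-Glo luciferase luminescence reporting remaining unconsumed ATP. Material: purified T. brucei MetRS enzyme. Doses: 11.9 µM compound single dose, 0.9% DMSO. Medium: HEPES buffer containing pyrophosphatase, BSA, spermine, DTT. Times: 15 min preincubation, 2 h reaction, all 25 °C. Reagent: methionine, ATP and bulk E. coli tRNA.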
Rpn11 block: Rpn11 (human) deubiquitinase inhibition | O00487 | human 26S proteasome, Ub4-pepOG fluorescence polarization; 20S core pre-blocked with epoxomicin | 0.59% of 360,000 active | AID 588493 | inhibition, % at 20 µM;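 active = inhibition at 20 µM, scaled to each plate's controls, above about 33%, limit read from the data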
Neddylation inh: cullin neddylation inhibition | P61081+Q13564 | TR-FRET cullin neddylation, biochemical | inhibition, % at 25 µM | 0.58% of 360,000 active | AID 651699; in the data active = inhibition above about 36%
Target sequence (P61081 whole entry, looked up): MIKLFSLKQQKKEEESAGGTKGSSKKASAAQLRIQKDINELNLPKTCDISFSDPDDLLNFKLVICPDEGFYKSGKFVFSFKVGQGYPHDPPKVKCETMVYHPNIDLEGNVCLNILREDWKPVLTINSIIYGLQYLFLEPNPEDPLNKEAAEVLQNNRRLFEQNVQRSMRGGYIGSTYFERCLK
Target sequence (Q13564 whole entry, looked up): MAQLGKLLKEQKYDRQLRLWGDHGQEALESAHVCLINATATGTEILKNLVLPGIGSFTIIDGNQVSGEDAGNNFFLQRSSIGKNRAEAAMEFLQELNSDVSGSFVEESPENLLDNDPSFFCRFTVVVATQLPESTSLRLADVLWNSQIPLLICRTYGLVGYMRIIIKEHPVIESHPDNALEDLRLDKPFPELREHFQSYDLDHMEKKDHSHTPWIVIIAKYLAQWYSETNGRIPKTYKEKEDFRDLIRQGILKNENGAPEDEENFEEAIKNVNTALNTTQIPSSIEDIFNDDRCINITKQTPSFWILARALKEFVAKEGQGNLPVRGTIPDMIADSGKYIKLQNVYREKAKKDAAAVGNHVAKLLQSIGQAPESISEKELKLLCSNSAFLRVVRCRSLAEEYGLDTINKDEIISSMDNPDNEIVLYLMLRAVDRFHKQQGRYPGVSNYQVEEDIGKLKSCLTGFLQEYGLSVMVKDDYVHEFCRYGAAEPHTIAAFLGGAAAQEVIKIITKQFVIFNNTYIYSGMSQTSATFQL
HNF4A DNA FP: change in binding of human HNF4 alpha to DNA | P41235 | HNF4a-FITC DNA binding, fluorescence polarization, 1 h | activity change, % at 10 µM | 0.3% of 360,000 active; in the data active = activity change above about 30%, passing the limit was not always enough
Rpn11 confirm: confirmation of human proteasome Rpn11 inhibitors. inhibition, % at 20 µM. 29% of 1,900 active. shares compounds with Rpn11 block. purified human 26S proteasome, Ub4-pepOG fluorescence polarization; proteasome pretreated with epoxomicin. AID 602318
MMP-2 counter: MMP-2 (human) inhibition counter-screen. 4% of 1,900 active. AID 602330. recombinant MMP-2, FRET peptide cleavage fluorescence. shares compounds with Rpn11 block. inhibition, % at 20 µM;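 also: human MMP-2 activated beforehand with APMA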
Thrombin FP: thrombin (bovine) inhibition counter-screen; shares compounds with Rpn11 block; bovine thrombin cleavage of Ub4-pepOG, fluorescence polarization; inhibition, % at 20 µM; AID 602333; 13% of 1,900 active;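 active = mean inhibition at least 40% at 20 µM, or signal 3 deviations below plate average, so some actives read negative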;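 also: plate controls were thrombin with DMSO for no effect and buffer wells lacking thrombin for full effect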
Numbers without * were called inactive; / = not tested or not shown; + = active, no number; ! = repeats disagree. Rule as the data show it, unless noted: active = inhibition above about 40%; inactive = the rest.

SMILES | PREPL inhibitor | CSN inh | Tb MetRS inh | Rpn11 block | Neddylation inh | HNF4A DNA FP | Rpn11 confirm | MMP-2 counter | Thrombin FP
Cc1cc(N2CCN(C)CC2)nc2ccc(NC(=S)N3CCCCC3)cc12 | / | 1 | -1 | 8 | 30 | 8 | / | / | /
O=c1/c(=C\c2ccc(O)cc2)sc2n1C(c1ccccc1)C(c1ccccc1)=NN=2 (stereo unspecified) | 6 | 31 | 0 | 81* | 18 | 41* | 95* | 11 | 86*
CCOc1ccc2[nH]c3c(N4CCC5(CC4)OCCO5)ncnc3c2c1 | 18 | / | / | / | / | / | / | / | /
Cc1ccc(C)c(OCC(=O)N(Cc2ccccc2)c2c(N)n(Cc3ccccc3)c(=O)[nH]c2=O)c1 | / | 1 | 0 | 0 | -5 | 3 | / | / | /
CC(C)c1ccc(N=C2NN=C(c3cccs3)CS2)cc1 | 0 | 13 | -1 | 80* | -7 | 27 | -1 | -1 | 3
CCN(CC)C(=O)c1cccc(-c2csc(C(O)c3ccc(F)c(F)c3)n2)c1 (stereo unspecified) | / | -2 | 0 | 1 | -16 | 2 | / | / | /
COc1ccc(OC)c(NC(=O)COC(=O)c2ccc(S(=O)(=O)N3CCCCC3)cc2)c1 | / | 2 | 0 | 0 | 11 | -2 | / | / | /
CNS(=O)(=O)c1cccc(C(=O)OCC(=O)c2ccc(S(=O)(=O)N3CCCCC3)cc2)c1 | -6 | -2 | -1 | 2 | -2 | -1 | / | / | /
O=C1Nc2ccccc2-n2nnnc2C1N1CCc2ccccc2C1 (stereo unspecified) | / | -2 | -1 | / | 4 | -10 | / | / | /
COc1ccc(-c2ccc3[nH]c4c(c3c2)CCN2C[C@@H]([C@H](C)O)[C@@H](N(C)C(=O)Nc3cc(Cl)cc(Cl)c3)C[C@@H]42)cc1 | / | 7 | 2 | 41* | 15 | 17 | 26 | 5 | 3
Cc1cc(SCc2ccc(Cl)cc2Cl)nc(=O)[nH]1 | -4 | 10 | 1 | 52* | -10 | 12 | 37 | -9 | 30
CCOC(=O)c1[nH]c(CSc2nnnn2-c2ccccc2C)c(C(=O)OCC)c1C | -3 | 3 | -1 | 62* | -6 | 15 | 30 | 12 | 5
OCC[C@@H]1C[C@H](O)[C@@H](O)[C@@]2(OCc3cc(C(F)(F)F)ccc32)O1 | / | 6 | -2 | -1 | 14 | -2 | / | / | /
COc1cc(/C=C/c2ccc3c(Br)cc(Br)c(O)c3n2)ccc1O | 18 | 11 | 1 | 43* | -11 | 7 | -7 | 27 | -23
CC(C)COc1ccc(-c2nn(-c3ccccc3)cc2/C=C2/SC(=S)N(CC(=O)O)C2=O)cc1 | -6 | 13 | 0 | 49* | 4 | -30 | 41* | -23 | 49*
Cc1c(C(=O)N/N=C/c2ccc(O)c(Br)c2)sc(N)c1C#N | 18 | 14 | 0 | 58* | 42* | 23 | 54* | 20 | 41*
O=C(NCCCn1ccnc1)c1ccccc1NS(=O)(=O)c1ccc(F)c(F)c1 | 5 | 2 | -1 | -8 | -8 | 0 | / | / | /
CC(C)(C)c1cc(C2COC(=O)COCCOCC(=O)OCCOCCO2)cc(C(C)(C)C)c1O (stereo unspecified) | / | -4 | -1 | -1 | 4 | -3 | / | / | /
CC(NC(=O)C1CCN(C(=O)c2cccs2)CC1)c1ccc(S(N)(=O)=O)cc1 (stereo unspecified) | 5 | 101* | 0 | 67* | 39 | 31 | 63* | -117 | -8
COc1ccc(OC)c(Nc2nc(-c3cccs3)cs2)c1 | 13 | 12 | 0 | 29 | -18 | 2 | / | / | /
CCOc1ccccc1C1N=C(c2ccc(OC)cc2)CC(c2ccccc2O)N1 (stereo unspecified) | 5 | 5 | 0 | 42* | 21 | 2 | -13 | -46 | -4
CSc1ncnc2c1ncn2CCCN(C)Cc1ccco1 | / | -3 | -1 | -3 | 0 | 0 | / | / | /
Cc1ccc(/C=N/NC(=O)c2cc3c(ccc4ccccc43)o2)o1 | / | 1 | -1 | 3 | / | 7 | / | / | /
O=C(NCC1CCCO1)c1cccc(Oc2ccc([N+](=O)[O-])cc2)c1 (stereo unspecified) | 16 | 5 | 0 | -5 | -19 | 0 | / | / | /
CC/C(=N/Nc1cccc(Cl)c1)c1cnnc(SC)n1 | -2 | 5 | -1 | 56* | 4 | 15 | 4 | 0 | -23
SMILES | PREPL inhibitor | CSN inh | Tb MetRS inh | Rpn11 block | Neddylation inh | HNF4A DNA FP | Rpn11 confirm | MMP-2 counter | Thrombin FP
Cc1ccc(S(=O)(=O)N2CCN(C(=O)c3cc(S(=O)(=O)N4CCOCC4)c(Cl)cc3Cl)CC2)cc1 | / | -5 | 0 | 0 | -20 | -3 | / | / | /
Cn1c(C(=O)NCCCN2CCCCCC2)cc2c(=O)n(C)c3ccccc3c21 | -2 | 15 | -1 | 68* | 29 | 8 | -8 | -39 | -7
N/C(=N\OC(=O)CSc1ccccc1)c1ccccn1 | -2 | 2 | 0 | -5 | -4 | 0 | / | / | /
O=C(Nc1ccc(S(=O)(=O)Nc2ccccc2)cc1)C1COc2ccccc2O1 (stereo unspecified) | -5 | 5 | 0 | 62* | -3 | 19 | -8 | 0 | -4
CCNC(=S)N(Cc1cc2cc(C)c(C)cc2[nH]c1=O)C1CCCC1 | 10 | 2 | -1 | -4 | -11 | 4 | / | / | /
Cc1ccc(S(=O)(=O)Nc2ccccc2C=NNC(=O)c2ccncc2)cc1 | / | 0 | 0 | -1 | -5 | 1 | / | / | /
Cc1cc(/C=C2\SC(=S)NC2=O)cc(C)c1O | -61 | 33 | 1 | 124* | -50 | 34* | 26 | 8 | 19
Cc1cc(N2CCCC2)ccc1/C=C1/C(=O)N(C)C(=S)N1C | 3 | 18 | 0 | 43* | -31 | 22 | 30 | -9 | 28
N#Cc1cc2ccccc2nc1SCC(=O)Nc1ccc(S(=O)(=O)N2CCCC2)cc1 | 6 | 4 | 0 | / | -351 | 11 | / | / | /
CCNC(=S)N(Cc1ccco1)Cc1cc2cc3c(cc2[nH]c1=O)OCCO3 | 5 | -6 | 0 | 0 | 6 | -6 | / | / | /
CC#CC[N+](C)(C)CCCCCCCCCC | 18 | -2 | -1 | -1 | -3 | 0 | / | / | /
COc1ccc(CNC(=O)C(C)OC(=O)c2cccn2C)cc1 (stereo unspecified) | -2 | 6 | 0 | + | 4 | 14 | -3 | 11 | -13
COc1cc(NC(=O)Cc2cccc3ccccc23)c(C(=O)O)cc1OC | -3 | -3 | 0 | 1 | 9 | -1 | / | / | /
CCCc1cc(NCc2ccccn2)n2c(nc3ccccc32)c1C#N | 17 | 1 | 0 | 1 | / | 1 | / | / | /
